Source: ChEMBL document CHEMBL4049388, “Facile and efficient access to Androsten-17-(1',3',4')-pyrazoles and Androst-17β-(1',3',4')-pyrazoles via Vilsmeier reagents, and their antiproliferative activity evaluation in vitro” (Eur J Med Chem, 2017)
Active and inactive are the calls of the source. The rule behind the calls is not given here.

Legend:
HeLa [1] = assay: Induction of apoptosis in human HeLa cells assessed as gated cells at early apoptotic stage at 2.5 uM after 24 hrs by Annexin-V-FITC/propidium iodide staining based flow cytometry (reference value: 0.04%); type: functional
Procedure, shortened: (§1)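 Hela cells seeded at 10^6 per well and stabilized 24 h at 37 °C, 5% CO2. Then treated 24 h at 2.5, 5.0 or 7.5 μM, DMSO negative control. Cells washed in cold PBS, resuspended at 1×10^6 cells/mL in cold binding buffer, stained with annexin V-FITC then PI for 15 min in dark, analysed by flow cytometry.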

A549 [2] = assay: Cytotoxicity against human A549 cells after 72 hrs by SRB assay; type: functional, cell-based; conditions: A549, 72 h
Procedure, shortened: (§2)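 SRB assay on 293T, A549, Hela and MCF-7 cells, with cisplatin as reference control. IC50 calculated for each compound from triplicate assays.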

HeLa [3] = assay: Cell cycle arrest in human HeLa cells assessed as accumulation at G2 phase at 2.5 uM after 24 hrs by propidium iodide staining based flow cytometry (reference value: 24.36%); type: functional
HeLa [4] = assay: Cell cycle arrest in human HeLa cells assessed as accumulation at S phase at 2.5 uM after 24 hrs by propidium iodide staining based flow cytometry (reference value: 18.92%); type: functional
[5] = Cytotoxicity against human 293T cells assessed as growth inhibition at 10 uM after 72 hrs by SRB assay relative to control; type: cell-based; conditions: HEK-293T cells, read-out: GI
Procedure, shortened: (§3)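 SRB single-dose screen at 10 μM on 293T, A549, Hela and MCF-7 cells. Results reported as percent inhibitory ratio (mean ± SD).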

A549 [6] = assay: Cytotoxicity against human A549 cells assessed as growth inhibition at 10 uM after 72 hrs by SRB assay relative to control; type: functional; conditions: A549, 72 h, read-out: GI; procedure, shortened: as §3
HeLa [7] = assay: Induction of apoptosis in human HeLa cells assessed as irregular nucleus at 7.5 uM after 48 hrs by Hoechst 33342 staining based fluorescence microscopic method; type: functional, cell-based
Procedure, shortened: (§4)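 Hela cells seeded at 10^6 per well on cover slips and incubated 16 h. Then exposed 48 h at 2.5, 5.0 or 7.5 μM, DMSO negative control. Cells fixed in 4% paraformaldehyde for 15 min, washed in PBS, stained with Hoechst 33342 for 10 min. Nuclear morphology viewed by fluorescence microscopy, ex 350 nm / em 460 nm.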

HeLa [8] = assay: Induction of apoptosis in human HeLa cells assessed as nuclear condensation at 7.5 uM after 48 hrs by Hoechst 33342 staining based fluorescence microscopic method; type: functional, cell-based; procedure, shortened: as §4
HeLa [9] = assay: Cell cycle arrest in human HeLa cells assessed as accumulation at G1 phase at 2.5 uM after 24 hrs by propidium iodide staining based flow cytometry (reference value: 56.72%); type: functional
HeLa [10] = assay: Induction of apoptosis in human HeLa cells after 48 hrs by Hoechst 33342 staining based fluorescence microscopic method; type: functional, cell-based; procedure, shortened: as §4
HeLa [11] = assay: Induction of apoptosis in human HeLa cells assessed as total cells at viable stage at 7.5 uM after 24 hrs by Annexin-V-FITC/propidium iodide staining based flow cytometry (reference value: 96.16%); type: functional; procedure, shortened: as §1
HeLa [12] = assay: Induction of apoptosis in human HeLa cells assessed as gated cells at viable stage at 2.5 uM after 24 hrs by Annexin-V-FITC/propidium iodide staining based flow cytometry (reference value: 99.88%); type: functional; procedure, shortened: as §1
MCF7 [13] = assay: Cytotoxicity against human MCF7 cells after 72 hrs by SRB assay; type: functional, cell-based; conditions: MCF7, 72 h; procedure, shortened: as §2
HeLa [14] = assay: Cell cycle arrest in human HeLa cells assessed as accumulation at G2 phase at 7.5 uM after 24 hrs by propidium iodide staining based flow cytometry (reference value: 24.36%); type: functional
HeLa [15] = assay: Induction of apoptosis in human HeLa cells assessed as total cells at late apoptotic stage at 7.5 uM after 24 hrs by Annexin-V-FITC/propidium iodide staining based flow cytometry (reference value: 0.03%); type: functional; procedure, shortened: as §1
HeLa [16] = assay: Induction of apoptosis in human HeLa cells assessed as gated cells at early apoptotic stage at 7.5 uM after 24 hrs by Annexin-V-FITC/propidium iodide staining based flow cytometry (reference value: 0.04%); type: functional; procedure, shortened: as §1
HeLa [17] = assay: Induction of apoptosis in human HeLa cells assessed as gated cells at necrotic stage at 5 uM after 24 hrs by Annexin-V-FITC/propidium iodide staining based flow cytometry (reference value: 0.05%); type: functional; procedure, shortened: as §1
HeLa [18] = assay: Induction of apoptosis in human HeLa cells assessed as gated cells at necrotic stage at 2.5 uM after 24 hrs by Annexin-V-FITC/propidium iodide staining based flow cytometry (reference value: 0.05%); type: functional; procedure, shortened: as §1
HeLa [19] = assay: Induction of apoptosis in human HeLa cells assessed as gated cells at necrotic stage at 7.5 uM after 24 hrs by Annexin-V-FITC/propidium iodide staining based flow cytometry (reference value: 0.05%); type: functional; procedure, shortened: as §1
HeLa [20] = assay: Induction of apoptosis in human HeLa cells assessed as total cells at late apoptotic stage at 5 uM after 24 hrs by Annexin-V-FITC/propidium iodide staining based flow cytometry (reference value: 0.03%); type: functional; procedure, shortened: as §1
HeLa [21] = assay: Induction of apoptosis in human HeLa cells assessed as total cells at necrotic stage at 5 uM after 24 hrs by Annexin-V-FITC/propidium iodide staining based flow cytometry (reference value: 0.05%); type: functional; procedure, shortened: as §1
HeLa [22] = assay: Induction of apoptosis in human HeLa cells assessed as total cells at early apoptotic stage at 7.5 uM after 24 hrs by Annexin-V-FITC/propidium iodide staining based flow cytometry (reference value: 0.04%); type: functional; procedure, shortened: as §1
HeLa [23] = assay: Induction of apoptosis in human HeLa cells assessed as total cells at viable stage at 2.5 uM after 24 hrs by Annexin-V-FITC/propidium iodide staining based flow cytometry (reference value: 96.16%); type: functional; procedure, shortened: as §1
HeLa [24] = assay: Induction of apoptosis in human HeLa cells assessed as gated cells at early apoptotic stage at 5 uM after 24 hrs by Annexin-V-FITC/propidium iodide staining based flow cytometry (reference value: 0.04%); type: functional; procedure, shortened: as §1
HeLa [25] = assay: Induction of apoptosis in human HeLa cells assessed as gated cells at viable stage at 7.5 uM after 24 hrs by Annexin-V-FITC/propidium iodide staining based flow cytometry (reference value: 99.88%); type: functional; procedure, shortened: as §1
HeLa [26] = assay: Induction of apoptosis in human HeLa cells assessed as total cells at necrotic stage at 2.5 uM after 24 hrs by Annexin-V-FITC/propidium iodide staining based flow cytometry (reference value: 0.05%); type: functional; procedure, shortened: as §1
HeLa [27] = assay: Induction of apoptosis in human HeLa cells assessed as total cells at early apoptotic stage at 5 uM after 24 hrs by Annexin-V-FITC/propidium iodide staining based flow cytometry (reference value: 0.04%); type: functional; procedure, shortened: as §1
HeLa [28] = assay: Cell cycle arrest in human HeLa cells assessed as accumulation at G1 phase at 5 uM after 24 hrs by propidium iodide staining based flow cytometry (reference value: 56.72%); type: functional
HeLa [29] = assay: Cytotoxicity against human HeLa cells after 72 hrs by SRB assay; type: functional, cell-based; procedure, shortened: as §2
MCF7 [30] = assay: Cytotoxicity against human MCF7 cells assessed as growth inhibition at 10 uM after 72 hrs by SRB assay relative to control; type: functional; conditions: MCF7, 72 h, read-out: GI; procedure, shortened: as §3
HeLa [31] = assay: Induction of apoptosis in human HeLa cells assessed as total cells at necrotic stage at 7.5 uM after 24 hrs by Annexin-V-FITC/propidium iodide staining based flow cytometry (reference value: 0.05%); type: functional; procedure, shortened: as §1

Which results are given for CCNCc1cn(-c2ccccc2)nc1C1=CC[C@H]2[C@@H]3CC=C4C[C@@H](O)CC[C@]4(C)[C@H]3CC[C@]12C?
Activity (HeLa [1]): 0.59%; IC50 (A549 [2]): 7390 nM; Activity (HeLa [3]): 25.6%; Activity (HeLa [4]): 19.8%; inhibition at 72 h, 10 µM [5]: 94.2%; inhibition of growth at 10 µM (A549 [6]): 91.3%; Activity (HeLa [7]): Active; Activity (HeLa [8]): Active; Activity (HeLa [9]): 51.99%; Activity (HeLa [10]): Dose-dependent effect; Activity (HeLa [11]): 78.35%; Activity (HeLa [12]): 97.93%; IC50 (MCF7 [13]): 2530 nM; Activity (HeLa [14]): 25.31%; Activity (HeLa [15]): 0.9%; Activity (HeLa [16]): 8.37%; Activity (HeLa [17]): 3.79%; Activity (HeLa [18]): 1.31%; Activity (HeLa [19]): 3.12%; Activity (HeLa [20]): 0.31%; Activity (HeLa [21]): 3.26%; Activity (HeLa [22]): 7.5%; Activity (HeLa [23]): 95.73%; Activity (HeLa [24]): 2.41%; Activity (HeLa [25]): 87.49%; Activity (HeLa [26]): 1.28%; Activity (HeLa [27]): 2.08%; Activity (HeLa [28]): 53.13%; IC50 (HeLa [29]): 530 nM; inhibition of growth at 10 µM (MCF7 [30]): 89.3%; Activity (HeLa [31]): 2.79%
